Calls of active or inactive are those of the source. The rule behind the calls is not given here.
Legend:
Aromatase = molecular target: T1, Aromatase (Homo sapiens, UniProt P11511); assay: Inhibition of aromatase activity in human placental microsomes at 5 uM; design: species or system Placenta
T1 sequence (P11511 whole entry): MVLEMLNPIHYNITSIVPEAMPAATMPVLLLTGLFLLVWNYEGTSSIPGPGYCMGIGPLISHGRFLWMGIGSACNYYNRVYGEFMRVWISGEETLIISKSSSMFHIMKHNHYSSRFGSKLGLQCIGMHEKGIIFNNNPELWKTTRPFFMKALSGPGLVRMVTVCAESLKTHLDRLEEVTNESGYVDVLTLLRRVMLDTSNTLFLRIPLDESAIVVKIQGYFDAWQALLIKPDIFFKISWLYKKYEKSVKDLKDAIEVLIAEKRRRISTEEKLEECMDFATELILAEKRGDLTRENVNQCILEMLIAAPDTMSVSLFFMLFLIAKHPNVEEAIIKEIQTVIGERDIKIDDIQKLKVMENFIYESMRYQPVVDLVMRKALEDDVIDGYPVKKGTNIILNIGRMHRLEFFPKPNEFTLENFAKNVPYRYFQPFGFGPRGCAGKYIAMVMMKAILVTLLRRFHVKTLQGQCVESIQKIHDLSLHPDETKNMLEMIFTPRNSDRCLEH
In short: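 Human term placental microsomes (50 µg protein) incubated with 100 nM [1β-3H]androst-4-ene-3,17-dione for 15 min at 37 °C, compound at 5 µM. Quenched with chloroform; released 3H2O counted. Triplicates, with background taken from boiled microsomes. 50 µM aminoglutethimide served as positive control. Normalized to vehicle; three independent determinations.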

MDA-MB-231 = assay: Reduction in PGE2 levels in MDA-MB-231 cell; assay type: functional, cell-based; details: Homo sapiens
In short: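 MDA-MB-231 cells in phenol red-free MEM with 10% FBS were plated at 15 × 10^4 per dish, adhered overnight, then serum-starved 24 h. They were then treated 24 h at 37 °C with 25 µM agent or DMSO. PGE2 in the medium was measured by ELISA and normalized to total protein from NaOH extracts; mean ± SEM, n = 6.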

SK-BR-3 = assay: Reduction in CYP19 mRNA expression in SKBr3 cells after 24h exposure to 25uM relative to control; assay type: functional, cell-based; details: Homo sapiens
In short: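 SK-BR-3 cells were exposed 24 h to 25 µM agent or vehicle and total RNA isolated. DNase-treated RNA (2 µg) was reverse transcribed with random hexamers. CYP19 transcripts were quantified by real-time PCR (50 cycles, 95 °C 15 s / 60 °C 1 min), with 18S rRNA as housekeeping reference, relative to vehicle control.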

| SMILES | Inhibition (Aromatase) | Activity (MDA-MB-231) | Activity (SK-BR-3) |
| --- | --- | --- | --- |
| CN(c1ccc([N+](=O)[O-])cc1OC1CCCC1)S(C)(=O)=O | Not Active | inactive |  |
| CS(=O)(=O)Nc1ccc([N+](=O)[O-])cc1OC1CCCC1 | Not Active | Active |  |
| CCCCCCCCCOc1cc([N+](=O)[O-])ccc1N(C)S(C)(=O)=O | Not Active |  |  |
| CN(c1ccc([N+](=O)[O-])cc1OCC1CCCCC1)S(C)(=O)=O | Not Active | inactive |  |
| CCCCCCOc1cc([N+](=O)[O-])ccc1N(C)S(C)(=O)=O | Not Active |  |  |
| CS(=O)(=O)Nc1ccc([N+](=O)[O-])cc1OCC1CCCCC1 | Not Active |  |  |
| CCCCCCCCCOc1cc([N+](=O)[O-])ccc1NS(C)(=O)=O | Not Active |  |  |
| CN(c1ccc([N+](=O)[O-])cc1OC1CCCCC1)S(C)(=O)=O | Not Active | inactive | Active |
| CC(C)Oc1cc([N+](=O)[O-])ccc1NS(C)(=O)=O | Not Active |  |  |
| CCCOc1cc([N+](=O)[O-])ccc1NS(C)(=O)=O | Not Active |  |  |
| CS(=O)(=O)Nc1ccc([N+](=O)[O-])cc1OC1CCCCC1 [NS-398] | Not Active | Active | Active |
| CCCCCCOc1cc([N+](=O)[O-])ccc1NS(C)(=O)=O | Not Active |  |  |
| CCC(CC)Oc1cc([N+](=O)[O-])ccc1NS(C)(=O)=O | Not Active | Active | Active |
| COc1cc([N+](=O)[O-])ccc1NS(C)(=O)=O | Not Active |  |  |
| COc1cc([N+](=O)[O-])ccc1N(C)S(C)(=O)=O | Not Active |  |  |
| CC(C)Oc1cc([N+](=O)[O-])ccc1N(C)S(C)(=O)=O | Not Active |  |  |
| CCCOc1cc([N+](=O)[O-])ccc1N(C)S(C)(=O)=O | Not Active |  |  |
| CCC(CC)Oc1cc([N+](=O)[O-])ccc1N(C)S(C)(=O)=O | Not Active | inactive | Active |
